The nature of series [1]: Toxicity in CF1 mouse assessed as induction of abdominal constriction measured at time of treatment by writhing test. Conditions: in vivo. Background: In writhing tests, fewer writhes than in controls are read as antinociception.
Series [2] relates to Mus musculus. As to the kind of experiment: Anti-seizure activity in CF1 mouse assessed as attenuation of psychomotor seizures at stimulus intensities of 32 mA at 400 mg/kg, ip measured at 0.25 to 4 hrs by 6 Hz limbic seizure test relative to control. The class given is functional. The method in brief: (§1)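 Male CF-1 mice, n=8 per dose. 6 Hz, 3 s corneal stimulation at 32 or 44 mA. Compound given ip in miglyol840/DMSO (95%/5%). Time of peak effect found by testing at 0.25–4 h; dose-response run at that time. Protected if no stun, jaw/forelimb clonus, vibrissae twitching or Straub tail for ≥1 s. ED50 by Probit analysis.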

In series [3] the test system is Mus musculus. The series is described as follows: Anti-seizure activity in CF1 mouse assessed as attenuation of psychomotor seizures at stimulus intensities of 44 mA at 400 mg/kg, ip measured at 0.25 to 4 hrs by 6 Hz limbic seizure test relative to control. It counts as functional. Summed up:
as §1

A short description of series [4]: Toxicity in CF1 mouse assessed as induction of motor impairment during acute (1 hr) observation period by rotarod assay. Conditions: mouse, in vivo, 1 h. Summed up: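 Male CF-1 mice, ip dosing in miglyol 840/DMSO (95%/5%), up to 800 mg/kg. Rotarod at 6 rpm done 1 h after dosing, on the same animals just before 6 Hz testing. Falling three times within one minute scored as impaired; animals also inspected visually.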
(In general: In the rotarod test animals must keep their balance on a rotating rod.)

Series [5] in a line: Drug level in CD1 mouse plasma at 400 mg/kg, ip after 1 hr by LC-MS/MS analysis. It counts as ADME, organism-based. Summed up: (§2)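 Male mice fasted overnight and given ip dose in 95% Miglyol 840/5% DMSO. Plasma precipitated 3:1 with acetonitrile plus internal standard. Brain homogenized 3:1 in PBS, then acetonitrile extraction. LC-MS/MS in MRM mode, standard curve 1 ng/mL–10 μg/mL. Ratio = mean tissue (ng/g) over mean plasma (ng/mL) concentration.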

The nature of series [6]: Ratio of drug level in brain to plasma in CD1 mouse at 400 mg/kg, ip after 1 hr by LC-MS/MS analysis. It counts as ADME, organism-based. Conditions: brain and plasma, read-out: BPR. The method in brief:
as §2

A short description of series [7]: Ratio of drug level in brain to plasma in CD1 mouse at 400 mg/kg, ip after 2 hrs by LC-MS/MS analysis. It counts as ADME, organism-based. The conditions noted are these: brain and plasma, read-out: BPR. The method in brief: as §2
Series [8] is described as follows: Tmax in CD1 mouse at 20 mg/kg, ip measured after 0.083 to 24 hrs by LC-MS/MS analysis. The class given is ADME, organism-based. Conditions: in vivo.
The nature of series [9]: Cmax in CD1 mouse at 20 mg/kg, ip measured after 0.083 to 24 hrs by LC-MS/MS analysis. Conditions: in vivo. It counts as ADME, organism-based. Also noted: dose 20 mg/kg, route intraperitoneal. The method in brief:
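Male CD-1 mice, 3 per route. Oral and ip at 20 mg/kg by gavage needle; iv at 5 mg/kg by tail vein. Vehicles were 20% DMA:40% PEG300:40% H2O for oral/iv and 5% DMSO:95% Neobee for ip. Blood sampled 0.083–24 h, plasma protein-precipitated with acetonitrile plus internal standard, LC-MS/MS (MRM). Non-compartmental analysis, linear trapezoidal AUC.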

The nature of series [10]: Drug level corresponding to free EC50 in CD1 mouse at 200 to 400 mg/kg, ip by LC-MS/MS analysis. The conditions noted are these: in vivo. The class given is ADME, organism-based.
Series [11] in a line: Drug reactivity with 2-mercaptoethanol measured over 6 hrs. It counts as physicochemical.
Series [12] in a line: Drug reactivity with 2-mercaptoethanol measured over 24 hrs. The class given is physicochemical.
A further series addresses T1, Cytochrome P450 1A2 (Homo sapiens, UniProt P05177).
T1 sequence (P05177 whole entry): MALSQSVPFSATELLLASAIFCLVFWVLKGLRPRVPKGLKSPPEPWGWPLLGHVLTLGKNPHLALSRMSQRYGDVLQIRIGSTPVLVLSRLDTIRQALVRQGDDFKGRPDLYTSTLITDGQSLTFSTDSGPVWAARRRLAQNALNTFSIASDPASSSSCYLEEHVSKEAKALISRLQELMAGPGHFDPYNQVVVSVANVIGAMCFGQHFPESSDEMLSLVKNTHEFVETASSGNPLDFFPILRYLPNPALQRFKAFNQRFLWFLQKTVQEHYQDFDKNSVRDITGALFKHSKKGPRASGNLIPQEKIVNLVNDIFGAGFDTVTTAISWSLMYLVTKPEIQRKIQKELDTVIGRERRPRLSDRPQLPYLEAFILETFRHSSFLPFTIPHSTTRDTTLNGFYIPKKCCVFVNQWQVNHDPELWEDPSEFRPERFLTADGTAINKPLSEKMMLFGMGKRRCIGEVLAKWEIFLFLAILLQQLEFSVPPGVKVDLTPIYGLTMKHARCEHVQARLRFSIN
The series is described as follows: Inhibition of CYP1A2 in human liver microsomes using isoform-specific probe substrates incubated for 15 to 30 mins by LC-MS/MS analysis. The class given is ADME. Summed up: (§3)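 Pooled mixed-gender human liver microsomes 0.2 mg/mL in 100 mM potassium phosphate with 2 mM NADPH. Isoform-specific probe substrates near Km. Organic solvent ≤1% final. Incubated 37°C for 15–30 min, quenched with acetonitrile plus internal standard. Probe metabolites measured by LC-MS/MS; percent inhibition versus vehicle, IC50 by variable-slope sigmoid fit.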
Background: Liver microsomes are vesicles of endoplasmic reticulum, rich in cytochrome P450 enzymes.

A further series addresses Cytochrome P450 2C9 (Homo sapiens, UniProt P11712). The series is described as follows: Inhibition of CYP2C9 in human liver microsomes using isoform-specific probe substrates incubated for 15 to 30 mins by LC-MS/MS analysis. It counts as ADME. Summed up:
as §3

Another series deals with Cytochrome P450 2C19 (Homo sapiens, UniProt P33261). As to the kind of experiment: Inhibition of CYP2C19 in human liver microsomes using isoform-specific probe substrates incubated for 15 to 30 mins by LC-MS/MS analysis. It counts as ADME. Summed up: as §3
The next series has as its target Cytochrome P450 2D6 (Homo sapiens, UniProt P10635). As to the kind of experiment: Inhibition of CYP2D6 in human liver microsomes using isoform-specific probe substrates incubated for 15 to 30 mins by LC-MS/MS analysis. The class given is ADME. Summed up: as §3
For the next series, the target named is Cytochrome P450 3A4 (Homo sapiens, UniProt P08684). The series is described as follows: Inhibition of CYP3A4 in human liver microsomes using isoform-specific probe substrates incubated for 15 to 30 mins by LC-MS/MS analysis. The class given is ADME. Summed up: as §3
In the next series the target is T2, Cytochrome P450 2B6 (Homo sapiens, UniProt P20813).
T2 sequence (P20813 whole entry): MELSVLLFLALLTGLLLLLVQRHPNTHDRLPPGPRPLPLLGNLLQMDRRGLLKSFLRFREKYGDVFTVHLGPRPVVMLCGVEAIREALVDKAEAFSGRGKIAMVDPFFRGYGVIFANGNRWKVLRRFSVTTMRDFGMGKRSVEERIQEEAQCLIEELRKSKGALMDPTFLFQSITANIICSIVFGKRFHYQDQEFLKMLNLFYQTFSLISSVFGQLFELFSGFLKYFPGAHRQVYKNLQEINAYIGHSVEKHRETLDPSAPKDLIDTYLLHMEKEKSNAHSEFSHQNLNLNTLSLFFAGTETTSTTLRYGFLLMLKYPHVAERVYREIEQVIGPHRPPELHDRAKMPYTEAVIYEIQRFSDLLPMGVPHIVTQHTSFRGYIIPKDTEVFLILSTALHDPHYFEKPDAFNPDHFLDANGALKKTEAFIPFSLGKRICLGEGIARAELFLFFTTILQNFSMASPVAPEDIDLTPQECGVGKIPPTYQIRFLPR
The series is described as follows: Inhibition of CYP2B6 in human liver microsomes using isoform-specific probe substrates incubated for 15 to 30 mins by LC-MS/MS analysis. The class given is ADME. Summed up:
as §3

Cytochrome P450 2C19, sequence (P33261 whole entry, canonical isoform): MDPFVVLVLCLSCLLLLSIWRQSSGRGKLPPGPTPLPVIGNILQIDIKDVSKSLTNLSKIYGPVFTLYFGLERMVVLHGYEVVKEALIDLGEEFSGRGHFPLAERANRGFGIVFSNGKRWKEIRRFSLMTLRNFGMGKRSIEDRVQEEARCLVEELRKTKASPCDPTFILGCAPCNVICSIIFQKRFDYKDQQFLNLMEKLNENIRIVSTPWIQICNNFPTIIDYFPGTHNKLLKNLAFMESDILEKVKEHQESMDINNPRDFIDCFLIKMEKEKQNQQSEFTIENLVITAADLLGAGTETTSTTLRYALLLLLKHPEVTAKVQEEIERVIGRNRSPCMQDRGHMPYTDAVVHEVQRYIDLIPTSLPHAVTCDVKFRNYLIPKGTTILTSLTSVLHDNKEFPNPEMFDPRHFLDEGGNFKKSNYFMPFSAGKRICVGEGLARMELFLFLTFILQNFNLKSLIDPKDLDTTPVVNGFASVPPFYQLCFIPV
Cytochrome P450 2C9, sequence (P11712 whole entry, canonical isoform): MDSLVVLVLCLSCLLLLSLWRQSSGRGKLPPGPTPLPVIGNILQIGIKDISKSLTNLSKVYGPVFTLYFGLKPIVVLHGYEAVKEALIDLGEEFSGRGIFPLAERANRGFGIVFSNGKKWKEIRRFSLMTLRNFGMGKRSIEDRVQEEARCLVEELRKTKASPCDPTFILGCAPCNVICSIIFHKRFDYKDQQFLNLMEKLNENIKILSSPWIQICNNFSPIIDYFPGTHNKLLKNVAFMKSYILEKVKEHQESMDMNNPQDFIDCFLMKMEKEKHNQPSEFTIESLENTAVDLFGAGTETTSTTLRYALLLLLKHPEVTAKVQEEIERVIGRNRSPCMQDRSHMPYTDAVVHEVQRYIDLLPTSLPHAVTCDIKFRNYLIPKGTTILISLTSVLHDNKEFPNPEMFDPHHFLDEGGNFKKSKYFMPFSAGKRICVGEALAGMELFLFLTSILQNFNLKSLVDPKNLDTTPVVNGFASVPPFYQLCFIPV
Cytochrome P450 3A4, sequence (P08684 whole entry, canonical isoform): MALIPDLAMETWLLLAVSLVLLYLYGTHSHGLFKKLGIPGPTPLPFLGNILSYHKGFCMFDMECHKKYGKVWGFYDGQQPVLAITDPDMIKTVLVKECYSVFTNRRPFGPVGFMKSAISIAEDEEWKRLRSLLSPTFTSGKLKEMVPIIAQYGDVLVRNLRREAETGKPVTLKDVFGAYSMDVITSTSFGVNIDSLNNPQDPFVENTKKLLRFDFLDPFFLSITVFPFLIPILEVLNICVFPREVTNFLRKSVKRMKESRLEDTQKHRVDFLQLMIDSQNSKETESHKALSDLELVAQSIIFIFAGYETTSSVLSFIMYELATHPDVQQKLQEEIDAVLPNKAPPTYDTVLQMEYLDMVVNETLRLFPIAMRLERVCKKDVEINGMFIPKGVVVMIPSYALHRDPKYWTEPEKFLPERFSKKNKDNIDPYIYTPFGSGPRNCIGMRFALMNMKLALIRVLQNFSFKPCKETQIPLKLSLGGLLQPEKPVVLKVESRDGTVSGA
Cytochrome P450 2D6, sequence (P10635 whole entry, canonical isoform): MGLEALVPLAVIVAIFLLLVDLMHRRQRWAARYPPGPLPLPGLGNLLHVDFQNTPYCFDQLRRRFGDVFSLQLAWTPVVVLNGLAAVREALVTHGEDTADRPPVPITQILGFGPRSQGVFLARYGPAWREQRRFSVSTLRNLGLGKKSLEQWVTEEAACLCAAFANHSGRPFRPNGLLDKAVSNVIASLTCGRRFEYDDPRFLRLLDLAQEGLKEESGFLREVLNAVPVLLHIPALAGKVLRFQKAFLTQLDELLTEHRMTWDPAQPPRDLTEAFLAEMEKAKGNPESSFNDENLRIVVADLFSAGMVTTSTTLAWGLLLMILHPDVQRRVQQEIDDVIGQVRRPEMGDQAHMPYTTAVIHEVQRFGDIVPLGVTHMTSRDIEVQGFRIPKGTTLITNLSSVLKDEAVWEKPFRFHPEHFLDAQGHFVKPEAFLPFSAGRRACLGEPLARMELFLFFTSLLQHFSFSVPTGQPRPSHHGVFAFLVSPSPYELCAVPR

As for `CC(C)CCNC1=CC(=O)c2ccccc2C1=O`, the Activity entry in series [1] is “Toxic”; in the series with Mus musculus [2] it was 100%; with Mus musculus [3], 100%. The TD50 in series [4] was greater than 800 mg/kg. In series [5], the concentration at 1 h is 1.69 µg/mL. Also, in [6], the Kp at 1 h amounted to 2.33. In addition, the Kp at 2 h in [7] came to 1.79. Moreover, the Tmax in series [8] stood at 1 h. This compound also displayed a Cmax in [9] of 0.32 µg/mL. Besides, the “Drug uptake(free)” value in series [10] was 123 nM. For the same compound, the Drug metabolism result in series [11] and in [12] was “Metabolite_Notdetected” throughout. Further, the IC50 on Cytochrome P450 1A2 was 5.57 µM; on Cytochrome P450 2C9 it was 29.3 µM; against Cytochrome P450 2C19, 16.4 µM; against Cytochrome P450 2D6 it was greater than 100 µM; against Cytochrome P450 3A4, greater than 100 µM; at Cytochrome P450 2B6 it was 39.3 µM.

The term TD50 denotes the 50% point of the dose-response relation for the toxic effect studied. The Tmax is the time from dosing to the highest level. A word on the Cmax: it is the peak of the concentration-time curve. The term IC50 denotes the concentration that gives 50% inhibition. Lower therefore signals inhibition by little substance.

These data come from ChEMBL document CHEMBL4602726, “Discovery of the First Vitamin K Analogue as a Potential Treatment of Pharmacoresistant Seizures” (J Med Chem, 2020).
